Columns and labels:
[1] = target: Nucleic Acid; test: Inhibition of telomerase by TRAP assay; type: nucleic-acid assay, Homo sapiens
Outline: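 Human telomerase activity measured with a commercially available telomeric repeat amplification protocol (TRAP) kit. The value is the concentration giving 50% inhibition (telIC50). An internal reference telomerase inhibitor (BSU-1021) was run in the same assay.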

[2] = tested on: NCI-H460; test: Inhibition of human NCI-H460 cell growth at 100 uM relative to control; type: functional; conditions: values are per cent of control
[3] = tested on: MCF7; test: Inhibition of human MCF7 cell growth at 100 uM relative to control; type: functional; conditions: values are per cent of control
[4] = tested on: SF-268; test: Inhibition of human SF268 cell growth at 100 uM relative to control; type: functional; conditions: values are per cent of control

Row | Compound | IC50 [1] | growth, % of control at 100 µM [2] | growth, % of control at 100 µM [3] | growth, % of control at 100 µM [4]
1 | CN(C)CCSc1ccc(-c2cc(-c3ccc(SCCN(C)C)cc3)ncn2)cc1 | > 40 µM |  |  | 
2 | CCN(CC)CCSc1ccc(-c2cc(-c3ccc(SCCN(CC)CC)cc3)ncn2)cc1 |  | 98% | 83% | 85%
3 | OCCSc1ccc(-c2cc(-c3ccc(SCCO)cc3)ncn2)cc1 |  | 99% | 97% | 119%
4 | c1nc(-c2ccc(SCCN3CCCCC3)cc2)cc(-c2ccc(SCCN3CCCCC3)cc2)n1 | > 40 µM | 98% | 68% | 79%
5 | CN(C)CCNC(=O)c1ccc(-c2cc(-c3ccc(C(=O)NCCN(C)C)cc3)ncn2)cc1 | > 40 µM | 100% | 96% | 108%
6 | c1nc(-c2ccc(SCCN3CCOCC3)cc2)cc(-c2ccc(SCCN3CCOCC3)cc2)n1 |  | 96% | 95% | 102%
7 | COCCSc1ccc(-c2cc(-c3ccc(SCCOC)cc3)ncn2)cc1 | > 40 µM | 94% | 33% | 106%
8 | CCN(CC)CCNC(=O)c1ccc(-c2cc(-c3ccc(C(=O)NCCN(CC)CC)cc3)ncn2)cc1 | 10 µM |  |  | 
9 | O=C(NCCO)c1ccc(-c2cc(-c3ccc(C(=O)NCCO)cc3)ncn2)cc1 |  | 104% | 83% | 104%

From ChEMBL document CHEMBL1146008, “Design, synthesis, and evaluation of novel biarylpyrimidines: a new class of ligand for unusual nucleic acid structures” (J Med Chem, 2006)
